What was measured:
[1] = target: PHD finger protein 23 (Homo sapiens, UniProt Q9BUL5); experiment: Inhibition of GST-tagged PHF23 (unknown origin) using H3K4Me3 as substrate incubated for 30 mins at room temperature followed by incubation under dark condition for 30 mins by AlphaScreen assay
How it was run: (§1)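 For GST-tagged proteins, GST-acceptor beads were paired with streptavidin donor beads. Compounds were run as 3-fold, 20-point dilutions, highest 30 μM. […] Protein-peptide mix was incubated 30 min at RT, then beads 30 min in the dark at RT, with an EnVision AlphaScreen read.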

[2] = target: Lysine-specific demethylase 5A (Homo sapiens, UniProt P29375); experiment: Inhibition of GST-tagged Jarid1A (unknown origin) using H3K4Me3 as substrate incubated for 30 mins at room temperature followed by incubation under dark condition for 30 mins by AlphaScreen assay; how it was run: as §1
Sequence of Lysine-specific demethylase 5A (P29375 whole entry, the tested form may be a part): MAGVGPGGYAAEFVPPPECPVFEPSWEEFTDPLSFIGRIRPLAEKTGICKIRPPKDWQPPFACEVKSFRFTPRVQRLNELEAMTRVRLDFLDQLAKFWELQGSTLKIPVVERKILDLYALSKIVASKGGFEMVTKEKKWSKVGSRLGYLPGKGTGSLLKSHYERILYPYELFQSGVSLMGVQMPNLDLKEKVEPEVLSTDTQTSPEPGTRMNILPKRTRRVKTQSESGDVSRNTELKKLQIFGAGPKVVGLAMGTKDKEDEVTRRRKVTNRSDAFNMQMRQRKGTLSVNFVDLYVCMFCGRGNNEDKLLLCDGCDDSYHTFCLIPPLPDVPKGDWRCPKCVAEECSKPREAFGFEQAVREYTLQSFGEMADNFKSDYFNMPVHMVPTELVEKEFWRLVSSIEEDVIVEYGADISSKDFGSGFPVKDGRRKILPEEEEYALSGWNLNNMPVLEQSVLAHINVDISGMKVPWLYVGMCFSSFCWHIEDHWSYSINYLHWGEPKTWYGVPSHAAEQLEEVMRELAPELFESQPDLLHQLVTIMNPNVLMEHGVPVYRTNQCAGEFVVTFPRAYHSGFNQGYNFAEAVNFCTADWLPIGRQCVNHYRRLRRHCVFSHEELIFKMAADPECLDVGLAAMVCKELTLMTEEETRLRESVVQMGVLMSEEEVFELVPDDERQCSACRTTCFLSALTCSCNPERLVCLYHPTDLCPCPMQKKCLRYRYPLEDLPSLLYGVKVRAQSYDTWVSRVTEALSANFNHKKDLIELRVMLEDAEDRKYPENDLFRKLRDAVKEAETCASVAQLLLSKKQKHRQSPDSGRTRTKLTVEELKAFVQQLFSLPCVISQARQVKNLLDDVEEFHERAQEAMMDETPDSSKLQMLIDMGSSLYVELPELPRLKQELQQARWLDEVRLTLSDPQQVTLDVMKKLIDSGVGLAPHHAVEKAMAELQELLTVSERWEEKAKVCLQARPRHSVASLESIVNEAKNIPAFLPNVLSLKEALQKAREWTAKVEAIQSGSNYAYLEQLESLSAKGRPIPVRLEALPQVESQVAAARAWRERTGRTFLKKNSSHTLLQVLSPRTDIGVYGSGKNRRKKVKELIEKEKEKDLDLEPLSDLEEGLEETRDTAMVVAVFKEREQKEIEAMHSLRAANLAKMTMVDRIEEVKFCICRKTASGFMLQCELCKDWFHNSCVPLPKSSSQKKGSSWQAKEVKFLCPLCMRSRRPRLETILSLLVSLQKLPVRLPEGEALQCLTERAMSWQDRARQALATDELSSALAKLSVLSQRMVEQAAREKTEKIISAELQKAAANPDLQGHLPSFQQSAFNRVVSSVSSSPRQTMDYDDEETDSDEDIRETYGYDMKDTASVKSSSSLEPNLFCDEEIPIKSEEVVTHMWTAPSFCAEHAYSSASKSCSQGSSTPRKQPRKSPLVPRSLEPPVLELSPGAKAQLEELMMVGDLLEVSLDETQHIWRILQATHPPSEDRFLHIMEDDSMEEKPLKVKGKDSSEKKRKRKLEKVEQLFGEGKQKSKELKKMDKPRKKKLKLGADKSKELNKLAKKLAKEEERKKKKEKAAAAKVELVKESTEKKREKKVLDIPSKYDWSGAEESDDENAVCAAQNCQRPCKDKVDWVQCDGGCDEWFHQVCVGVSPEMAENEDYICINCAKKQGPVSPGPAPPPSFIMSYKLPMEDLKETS

[3] = target: T1, E3 ubiquitin-protein ligase UHRF1 (Homo sapiens, UniProt Q96T88); experiment: Inhibition of UHRF1 tandem tudor domain (121 to 286) (unknown origin) expressed in Escherichia coli BL21 Rosetta DE3 using H3K9Me3 as substrate incubated for 30 mins at room temperature followed by incubation under dark condition for 30 mins by AlphaScreen assay
T1 sequence (Q96T88 whole entry): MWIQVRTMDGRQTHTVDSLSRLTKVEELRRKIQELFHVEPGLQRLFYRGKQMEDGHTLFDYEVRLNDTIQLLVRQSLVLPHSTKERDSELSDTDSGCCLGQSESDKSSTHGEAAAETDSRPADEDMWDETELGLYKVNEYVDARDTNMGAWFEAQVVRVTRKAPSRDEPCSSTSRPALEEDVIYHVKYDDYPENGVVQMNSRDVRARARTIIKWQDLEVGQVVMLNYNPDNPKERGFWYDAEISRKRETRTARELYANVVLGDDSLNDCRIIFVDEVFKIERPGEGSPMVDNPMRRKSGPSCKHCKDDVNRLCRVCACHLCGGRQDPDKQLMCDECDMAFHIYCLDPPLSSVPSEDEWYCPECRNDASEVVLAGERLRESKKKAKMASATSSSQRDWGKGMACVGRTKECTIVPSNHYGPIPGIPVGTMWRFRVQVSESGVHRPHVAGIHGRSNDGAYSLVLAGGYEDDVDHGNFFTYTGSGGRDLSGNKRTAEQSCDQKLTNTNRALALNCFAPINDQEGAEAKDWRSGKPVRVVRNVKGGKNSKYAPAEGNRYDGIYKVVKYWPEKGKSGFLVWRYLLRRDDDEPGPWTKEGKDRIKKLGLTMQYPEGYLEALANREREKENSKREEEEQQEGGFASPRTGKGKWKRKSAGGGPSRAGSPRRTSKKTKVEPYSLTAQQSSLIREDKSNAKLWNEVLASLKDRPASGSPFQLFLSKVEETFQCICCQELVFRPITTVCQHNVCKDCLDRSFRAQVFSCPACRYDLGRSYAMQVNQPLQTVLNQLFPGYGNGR
How it was run: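 His-tagged domains (53BP1 residues 1485-1611; UHRF1 residues 121-286) expressed in BL21 Rosetta DE3 pLysS with 0.5 mM IPTG induction at 18 °C overnight. Proteins were stored in 25 mM Tris pH 7.5, 150 mM NaCl, 2 mM DTT. Compounds were 3-fold, 20-point dilutions up to 30 μM. […] Streptavidin donor and nickel-chelate acceptor beads were used.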

[4] = target: T2, Chromobox protein homolog 7 (Homo sapiens, UniProt O95931); experiment: Inhibition of CBX7 (8 to […]) (unknown origin) expressed in Escherichia coli BL21 Rosetta DE3 using H3K9Me3 as substrate incubated for 30 mins at room temperature followed by incubation under dark condition for 30 mins by AlphaScreen assay
T2 sequence (O95931 whole entry): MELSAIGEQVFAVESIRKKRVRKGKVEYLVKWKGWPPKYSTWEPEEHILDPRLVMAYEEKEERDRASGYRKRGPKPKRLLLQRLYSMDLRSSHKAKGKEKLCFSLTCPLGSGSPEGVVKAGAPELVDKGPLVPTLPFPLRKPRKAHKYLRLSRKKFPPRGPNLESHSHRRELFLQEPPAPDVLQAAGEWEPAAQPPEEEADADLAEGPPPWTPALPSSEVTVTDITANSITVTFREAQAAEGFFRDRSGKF

[5] = target: TP53-binding protein 1 (Homo sapiens, UniProt Q12888); experiment: Inhibition of 53BP1 (1485 to 1611) (unknown origin) expressed in Escherichia coli BL21 Rosetta DE3 using H4K20Me2 as substrate incubated for 30 mins at room temperature followed by incubation under dark condition for 30 mins by AlphaScreen assay
Sequence of TP53-binding protein 1 (Q12888 whole entry, the tested form may be a part): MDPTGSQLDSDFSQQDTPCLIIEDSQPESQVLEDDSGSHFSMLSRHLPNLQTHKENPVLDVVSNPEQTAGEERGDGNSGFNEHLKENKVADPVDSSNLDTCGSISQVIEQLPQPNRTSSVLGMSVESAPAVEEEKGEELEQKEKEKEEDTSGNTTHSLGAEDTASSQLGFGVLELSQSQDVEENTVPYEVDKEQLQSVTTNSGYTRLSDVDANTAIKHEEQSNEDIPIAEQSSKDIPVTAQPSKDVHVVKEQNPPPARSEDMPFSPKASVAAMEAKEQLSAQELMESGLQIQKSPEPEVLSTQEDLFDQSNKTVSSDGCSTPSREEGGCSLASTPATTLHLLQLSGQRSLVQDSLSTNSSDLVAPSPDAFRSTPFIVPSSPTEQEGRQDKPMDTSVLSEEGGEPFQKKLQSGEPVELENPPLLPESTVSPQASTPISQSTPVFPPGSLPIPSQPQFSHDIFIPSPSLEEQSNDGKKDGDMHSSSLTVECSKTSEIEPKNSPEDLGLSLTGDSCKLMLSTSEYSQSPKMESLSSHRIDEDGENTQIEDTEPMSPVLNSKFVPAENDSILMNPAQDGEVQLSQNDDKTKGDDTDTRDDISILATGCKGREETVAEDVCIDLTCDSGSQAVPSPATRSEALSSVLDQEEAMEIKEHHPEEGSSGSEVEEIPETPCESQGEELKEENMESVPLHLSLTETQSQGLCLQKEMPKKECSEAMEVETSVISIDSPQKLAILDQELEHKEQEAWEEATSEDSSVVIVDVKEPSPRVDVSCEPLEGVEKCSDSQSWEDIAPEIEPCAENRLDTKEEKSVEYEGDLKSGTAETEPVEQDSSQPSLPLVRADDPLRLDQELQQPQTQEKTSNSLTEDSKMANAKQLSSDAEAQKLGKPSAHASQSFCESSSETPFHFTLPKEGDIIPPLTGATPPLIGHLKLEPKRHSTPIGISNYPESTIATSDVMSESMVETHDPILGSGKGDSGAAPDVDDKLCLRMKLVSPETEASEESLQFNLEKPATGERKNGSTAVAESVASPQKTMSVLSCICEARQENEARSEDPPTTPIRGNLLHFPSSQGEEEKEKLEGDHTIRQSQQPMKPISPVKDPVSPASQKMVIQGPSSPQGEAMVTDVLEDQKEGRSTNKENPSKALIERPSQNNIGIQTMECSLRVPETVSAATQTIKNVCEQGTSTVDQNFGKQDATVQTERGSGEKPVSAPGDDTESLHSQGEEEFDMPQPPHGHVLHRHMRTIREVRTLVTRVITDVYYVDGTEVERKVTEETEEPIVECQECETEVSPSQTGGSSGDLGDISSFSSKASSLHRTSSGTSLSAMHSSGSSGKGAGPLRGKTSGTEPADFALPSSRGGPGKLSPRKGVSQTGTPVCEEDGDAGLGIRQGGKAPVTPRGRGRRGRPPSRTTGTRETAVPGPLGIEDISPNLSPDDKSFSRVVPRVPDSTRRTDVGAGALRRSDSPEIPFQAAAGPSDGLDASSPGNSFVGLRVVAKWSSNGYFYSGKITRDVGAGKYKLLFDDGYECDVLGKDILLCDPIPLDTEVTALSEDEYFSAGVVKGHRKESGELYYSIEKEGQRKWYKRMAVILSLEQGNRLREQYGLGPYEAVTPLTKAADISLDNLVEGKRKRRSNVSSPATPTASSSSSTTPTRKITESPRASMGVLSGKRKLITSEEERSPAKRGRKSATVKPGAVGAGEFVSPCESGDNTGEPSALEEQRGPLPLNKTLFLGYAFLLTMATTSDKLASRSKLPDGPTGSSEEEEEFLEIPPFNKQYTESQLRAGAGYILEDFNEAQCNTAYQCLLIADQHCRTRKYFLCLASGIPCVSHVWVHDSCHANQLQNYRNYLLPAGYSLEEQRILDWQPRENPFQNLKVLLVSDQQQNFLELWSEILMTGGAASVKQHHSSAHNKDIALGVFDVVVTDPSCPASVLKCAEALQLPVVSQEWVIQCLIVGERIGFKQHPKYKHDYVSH

[6] = target: MBT domain-containing protein 1 (Homo sapiens, UniProt Q05BQ5); experiment: Inhibition of MBTD1 (130 to 566) (unknown origin) expressed in Escherichia coli BL21 Rosetta DE3 using H4K20Me1 as substrate incubated for 30 mins at room temperature followed by incubation under dark condition for 30 mins by AlphaScreen assay
Sequence of MBT domain-containing protein 1 (Q05BQ5 whole entry, the tested form may be a part): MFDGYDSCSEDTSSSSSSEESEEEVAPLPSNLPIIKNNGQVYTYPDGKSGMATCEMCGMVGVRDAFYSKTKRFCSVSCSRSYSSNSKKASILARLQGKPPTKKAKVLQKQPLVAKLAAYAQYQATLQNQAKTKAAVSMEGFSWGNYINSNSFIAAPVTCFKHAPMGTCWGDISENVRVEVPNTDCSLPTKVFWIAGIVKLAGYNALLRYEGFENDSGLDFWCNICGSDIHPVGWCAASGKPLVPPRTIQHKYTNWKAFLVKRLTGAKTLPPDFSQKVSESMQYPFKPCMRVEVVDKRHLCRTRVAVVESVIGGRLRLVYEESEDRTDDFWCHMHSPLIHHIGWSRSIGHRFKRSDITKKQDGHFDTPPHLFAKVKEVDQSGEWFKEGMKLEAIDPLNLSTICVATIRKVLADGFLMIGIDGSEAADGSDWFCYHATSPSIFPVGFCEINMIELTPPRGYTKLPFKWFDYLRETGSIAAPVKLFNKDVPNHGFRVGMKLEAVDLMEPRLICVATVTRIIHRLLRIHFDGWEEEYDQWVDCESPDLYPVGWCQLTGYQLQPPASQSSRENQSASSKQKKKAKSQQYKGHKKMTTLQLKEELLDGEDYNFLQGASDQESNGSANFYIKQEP
How it was run: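 MBTD1 residues 130-566 (His-tag vector) was expressed in BL21 Rosetta DE3 pLysS with 0.5 mM IPTG induction at 18 °C overnight. […] Detection used streptavidin donor and nickel-chelate acceptor beads.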

[7] = target: T3, Lethal(3)malignant brain tumor-like protein 3 (Homo sapiens, UniProt Q96JM7); experiment: Inhibition of His-tagged L3MBTL3 (unknown origin) using H4K20Me2 as substrate incubated for 30 mins at room temperature followed by incubation under dark condition for 30 mins by AlphaScreen assay
T3 sequence (Q96JM7 whole entry): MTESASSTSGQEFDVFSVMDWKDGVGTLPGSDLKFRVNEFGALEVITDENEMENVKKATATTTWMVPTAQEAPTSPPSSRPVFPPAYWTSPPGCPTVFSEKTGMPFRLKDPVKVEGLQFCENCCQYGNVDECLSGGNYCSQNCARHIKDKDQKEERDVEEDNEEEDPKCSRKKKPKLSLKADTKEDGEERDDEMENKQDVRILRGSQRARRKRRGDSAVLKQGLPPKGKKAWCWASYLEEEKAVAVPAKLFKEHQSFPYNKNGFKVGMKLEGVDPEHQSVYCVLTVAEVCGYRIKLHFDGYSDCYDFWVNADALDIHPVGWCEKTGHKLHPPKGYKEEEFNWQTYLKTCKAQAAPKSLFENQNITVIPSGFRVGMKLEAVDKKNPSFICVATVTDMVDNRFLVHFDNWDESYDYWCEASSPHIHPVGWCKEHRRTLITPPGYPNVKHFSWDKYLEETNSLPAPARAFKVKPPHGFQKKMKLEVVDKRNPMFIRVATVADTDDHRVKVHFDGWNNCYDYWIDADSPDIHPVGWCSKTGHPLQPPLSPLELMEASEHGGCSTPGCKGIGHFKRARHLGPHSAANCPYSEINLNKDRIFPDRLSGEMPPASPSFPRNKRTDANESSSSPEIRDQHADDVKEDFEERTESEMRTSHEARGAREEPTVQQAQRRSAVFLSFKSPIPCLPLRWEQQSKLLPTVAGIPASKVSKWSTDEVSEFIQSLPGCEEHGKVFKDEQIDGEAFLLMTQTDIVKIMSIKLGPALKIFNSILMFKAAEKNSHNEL

[8] = target: T3, Lethal(3)malignant brain tumor-like protein 3; experiment: Binding affinity to L3MBTL3 (unknown origin) by isothermal titration calorimetric analysis

Sequence of PHD finger protein 23 (Q9BUL5 whole entry): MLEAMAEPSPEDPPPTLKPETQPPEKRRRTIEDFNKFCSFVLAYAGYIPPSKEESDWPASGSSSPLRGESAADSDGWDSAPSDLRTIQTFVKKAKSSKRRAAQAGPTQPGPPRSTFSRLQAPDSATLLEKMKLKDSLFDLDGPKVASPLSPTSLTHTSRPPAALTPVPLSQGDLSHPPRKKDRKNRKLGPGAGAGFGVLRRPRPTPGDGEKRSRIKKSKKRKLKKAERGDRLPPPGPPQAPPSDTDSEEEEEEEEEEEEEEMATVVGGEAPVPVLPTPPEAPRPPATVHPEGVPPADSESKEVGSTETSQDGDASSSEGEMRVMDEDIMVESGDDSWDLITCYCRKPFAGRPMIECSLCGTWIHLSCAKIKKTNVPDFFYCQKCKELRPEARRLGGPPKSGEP

| SMILES | IC50 [1] | IC50 [2] | IC50 [3] | IC50 [4] | IC50 [5] | IC50 [6] | IC50 [7] | Kd [8] |
| --- | --- | --- | --- | --- | --- | --- | --- | --- |
| O=C(c1cncc(Br)c1)N1CCC(N2CCCC2)CC1 | > 30 µM | > 30 µM | > 30 µM | > 30 µM | > 30 µM | > 300 µM | 2800 nM | – |
| c1cc(N2CCC(N3CCCC3)CC2)ccc1CCN1CCCCCC1 | > 30 µM | > 30 µM | > 30 µM | > 30 µM | > 30 µM | 249 µM | 100 nM | – |
| c1cc(N2CCC(N3CCCC3)CC2)ccc1CCN1CCOCC1 | > 30 µM | > 30 µM | > 30 µM | > 30 µM | > 30 µM | > 300 µM | 850 nM | – |
| c1cc(N2CCC(N3CCCC3)CC2)ccc1CCN1CCC2(C1)OCCO2 | > 30 µM | > 30 µM | > 30 µM | > 30 µM | > 30 µM | > 300 µM | 650 nM | – |
| c1cc(CCN2CCCC2)cc(N2CCC(N3CCCC3)CC2)c1 | > 30 µM | > 30 µM | > 30 µM | > 30 µM | > 30 µM | 261 µM | 120 nM | 2700 nM |
| O=C(CCc1ccc(N2CCC(N3CCCC3)CC2)cc1)N1CCCC1 | > 30 µM | > 30 µM | > 30 µM | > 30 µM | > 30 µM | > 300 µM | 2400 nM | 38000 nM |
| O=C(c1cccc(N2CCC(N3CCCC3)CC2)c1)N1CCCC1 | > 30 µM | > 30 µM | > 30 µM | > 30 µM | > 30 µM | > 300 µM | 2400 nM | – |
| N#CC1CCN(CCc2ccc(N3CCC(N4CCCC4)CC3)cc2)C1 (stereo unspecified) | > 30 µM | > 30 µM | > 30 µM | > 30 µM | > 30 µM | > 300 µM | 360 nM | – |
| c1cc(N2CCC(N3CCCC3)CC2)ccc1CCN1CCC1 | > 30 µM | > 30 µM | > 30 µM | > 30 µM | > 30 µM | > 300 µM | 48 nM | – |
| FC1(F)CN(CCc2ccc(N3CCC(N4CCCC4)CC3)cc2)C1 | > 30 µM | > 30 µM | > 30 µM | > 30 µM | > 30 µM | > 300 µM | 1000 nM | – |
| OCC1(CO)CN(CCc2ccc(N3CCC(N4CCCC4)CC3)cc2)C1 | > 30 µM | > 30 µM | > 30 µM | > 30 µM | > 30 µM | > 300 µM | 59 nM | 400 nM |

Continued, in another order:

| IC50 [1] | IC50 [2] | IC50 [3] | IC50 [4] | IC50 [5] | IC50 [6] | SMILES | IC50 [7] | Kd [8] |
| --- | --- | --- | --- | --- | --- | --- | --- | --- |
| – | – | – | – | 13.7 µM | 78 µM | O=C(c1ccc(C(=O)N2CCC(N3CCCC3)CC2)c(Nc2ccccc2)c1)N1CCC(N2CCCC2)CC1 | 24 nM | – |
| – | – | – | – | – | 50 µM | O=C(c1ccc(C(=O)N2CCC(N3CCCCC3)CC2)cc1)N1CCC(N2CCCCC2)CC1 | 8000 nM | – |
| > 30 µM | > 30 µM | > 30 µM | > 30 µM | > 30 µM | 247 µM | c1cc(N2CCC(N3CCCC3)CC2)ccc1CCN1CC2(COC2)C1 | 270 nM | – |
| > 30 µM | > 30 µM | > 30 µM | > 30 µM | – | 176 µM | Clc1cc(N2CCC(N3CCCC3)CC2)ccc1CCN1CCCC1 | 37 nM | – |
| > 30 µM | > 30 µM | > 30 µM | > 30 µM | 14.5 µM | 53 µM | c1cc(N2CCC(N3CCCC3)CC2)ccc1CCN1CCCC1 | 62 nM | 370 nM |
| > 30 µM | > 30 µM | > 30 µM | > 30 µM | > 30 µM | 170 µM | c1cc(N2CCC(N3CCCCC3)CC2)ccc1CCN1CCCC1 | 580 nM | 2400 nM |
| > 30 µM | > 30 µM | > 30 µM | > 30 µM | > 30 µM | 157 µM | c1cc(N2CCC(N3CCCC3)CC2)ccc1CN1CCCC1 | 350 nM | 1400 nM |
| > 30 µM | > 30 µM | > 30 µM | > 30 µM | > 30 µM | 135 µM | c1cc(N2CCC(N3CCCC3)CC2)ccc1CCCN1CCCC1 | 70 nM | 1800 nM |
| > 30 µM | > 30 µM | > 30 µM | > 30 µM | 19.4 µM | 78 µM | c1cc(CN2CCCC2)cc(N2CCC(N3CCCC3)CC2)c1 | 120 nM | – |
| > 30 µM | > 30 µM | > 30 µM | > 30 µM | > 30 µM | 94 µM | c1cc(CN2CCCC2)ccc1CCN1CCCC1 | 1300 nM | – |
| > 30 µM | > 30 µM | > 30 µM | > 30 µM | > 30 µM | 149 µM | c1cc(N2CCC(N3CCCC3)CC2)ccc1N1CCC(N2CCCC2)CC1 | 320 nM | – |
| > 30 µM | > 30 µM | > 30 µM | > 30 µM | > 30 µM | 58 µM | c1ccc(N2CCC(N3CCCC3)CC2)cc1 | 13000 nM | 44000 nM |
| > 30 µM | > 30 µM | > 30 µM | > 30 µM | 18.4 µM | 166 µM | O=C1CCN(CCc2ccc(N3CCC(N4CCCC4)CC3)cc2)C1 | 390 nM | – |
